Data taken from ChEMBL document CHEMBL1141609, “Combinatorial synthesis of anilinoanthraquinone derivatives and evaluation as non-nucleotide-derived P2Y2 receptor antagonists” (Bioorg Med Chem Lett, 2008).

Columns and labels:
[1] = target: P2Y purinoceptor 2 (Homo sapiens, UniProt P41231); assay: Antagonist activity at human recombinant P2Y2 receptor in 1321N1 cells assessed as inhibition of UTP-induced calcium mobilization; format: functional, cell-based
Procedure, shortened: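 Human P2Y2 receptor recombinantly expressed in 1321N1 astrocytoma cells. Calcium mobilization evoked by 1 uM UTP (ca. 50-80% of maximal effect) was read with the fluorescent Ca2+ dye Fura-2 on a fluorescence plate reader. IC50 was taken from inhibition of the UTP response.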

[2] = target: P2Y purinoceptor 2 (Mus musculus, UniProt P35383); assay: Antagonist activity at mouse P2Y2 receptor in mouse NG108-15 cells assessed as inhibition of UTP-induced calcium mobilization; format: functional, cell-based
Procedure, shortened: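 Mouse P2Y2 receptor natively expressed in NG108-15 neuroblastoma x glioma hybrid cells. Calcium mobilization evoked by 3 uM UTP (ca. 50-80% of maximal effect) was read with the fluorescent Ca2+ dye Fura-2 on a fluorescence plate reader. IC50 was taken from inhibition of the UTP response.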

[3] = target: T1, 5'-nucleotidase (Rattus norvegicus, UniProt P21588); assay: Inhibition of rat ecto-5'-nucleotidase
T1 sequence (P21588 whole entry): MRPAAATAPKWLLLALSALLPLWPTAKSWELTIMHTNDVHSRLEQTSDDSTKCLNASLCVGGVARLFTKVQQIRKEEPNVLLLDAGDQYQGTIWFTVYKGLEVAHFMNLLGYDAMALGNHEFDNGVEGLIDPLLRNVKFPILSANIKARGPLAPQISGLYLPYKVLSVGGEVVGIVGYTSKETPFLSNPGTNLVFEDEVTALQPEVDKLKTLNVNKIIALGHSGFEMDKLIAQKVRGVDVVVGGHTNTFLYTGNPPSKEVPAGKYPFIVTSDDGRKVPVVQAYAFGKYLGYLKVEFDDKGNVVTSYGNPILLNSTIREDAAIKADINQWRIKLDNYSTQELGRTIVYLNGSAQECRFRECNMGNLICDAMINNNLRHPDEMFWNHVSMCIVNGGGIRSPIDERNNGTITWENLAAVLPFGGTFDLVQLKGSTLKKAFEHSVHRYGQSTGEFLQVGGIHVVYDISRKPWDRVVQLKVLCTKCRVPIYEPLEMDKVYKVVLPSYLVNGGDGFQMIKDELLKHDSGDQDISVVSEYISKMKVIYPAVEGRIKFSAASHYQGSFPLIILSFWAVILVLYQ

[4] = target: P2Y purinoceptor 6 (Rattus norvegicus, UniProt Q63371); assay: Antagonist activity at rat P2Y6 receptor; format: functional
[5] = target: T2, Ectonucleoside triphosphate diphosphohydrolase 1 (Rattus norvegicus, UniProt P97687); assay: Inhibition of rat NTPDase 1
T2 sequence (P97687 whole entry): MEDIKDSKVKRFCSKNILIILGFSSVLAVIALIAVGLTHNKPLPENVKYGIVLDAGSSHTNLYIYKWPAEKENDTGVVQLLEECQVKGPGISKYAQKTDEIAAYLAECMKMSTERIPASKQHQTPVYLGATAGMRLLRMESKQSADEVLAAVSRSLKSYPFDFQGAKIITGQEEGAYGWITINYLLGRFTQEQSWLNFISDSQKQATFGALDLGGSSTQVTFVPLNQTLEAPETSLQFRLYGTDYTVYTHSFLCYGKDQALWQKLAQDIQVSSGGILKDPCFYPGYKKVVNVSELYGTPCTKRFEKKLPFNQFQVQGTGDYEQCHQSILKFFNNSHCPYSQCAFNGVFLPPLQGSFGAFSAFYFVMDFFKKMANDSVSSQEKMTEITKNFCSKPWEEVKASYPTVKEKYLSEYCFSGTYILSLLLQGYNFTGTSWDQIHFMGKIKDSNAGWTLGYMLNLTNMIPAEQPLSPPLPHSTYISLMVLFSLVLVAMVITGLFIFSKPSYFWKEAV

[6] = target: P2Y purinoceptor 4 (Homo sapiens, UniProt P51582); assay: Antagonist activity at human P2Y4 receptor; format: functional
Sequence of P2Y purinoceptor 4 (P51582 whole entry): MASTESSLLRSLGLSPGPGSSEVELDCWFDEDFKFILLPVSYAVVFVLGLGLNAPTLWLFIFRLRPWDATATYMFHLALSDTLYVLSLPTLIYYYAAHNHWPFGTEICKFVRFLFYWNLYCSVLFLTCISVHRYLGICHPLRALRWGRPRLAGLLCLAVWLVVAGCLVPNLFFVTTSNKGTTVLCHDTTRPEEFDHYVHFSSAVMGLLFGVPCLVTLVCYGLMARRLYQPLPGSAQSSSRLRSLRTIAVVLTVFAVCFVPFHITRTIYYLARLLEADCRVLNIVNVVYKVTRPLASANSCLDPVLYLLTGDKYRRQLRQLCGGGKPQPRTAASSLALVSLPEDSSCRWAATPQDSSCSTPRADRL

Sequence of P2Y purinoceptor 2 (Mus musculus, UniProt P35383) (P35383 whole entry): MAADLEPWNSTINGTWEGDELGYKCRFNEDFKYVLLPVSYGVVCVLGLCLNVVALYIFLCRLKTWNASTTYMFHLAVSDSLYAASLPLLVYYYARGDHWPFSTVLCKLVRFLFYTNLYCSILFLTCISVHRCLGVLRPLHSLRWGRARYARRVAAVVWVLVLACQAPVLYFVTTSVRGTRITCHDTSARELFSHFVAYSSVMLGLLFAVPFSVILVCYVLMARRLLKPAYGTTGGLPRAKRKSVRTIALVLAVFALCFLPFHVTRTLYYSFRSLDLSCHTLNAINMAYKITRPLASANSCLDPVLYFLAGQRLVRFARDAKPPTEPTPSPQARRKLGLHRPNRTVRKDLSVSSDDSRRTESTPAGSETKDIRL
Sequence of P2Y purinoceptor 2 (Homo sapiens, UniProt P41231) (P41231 whole entry): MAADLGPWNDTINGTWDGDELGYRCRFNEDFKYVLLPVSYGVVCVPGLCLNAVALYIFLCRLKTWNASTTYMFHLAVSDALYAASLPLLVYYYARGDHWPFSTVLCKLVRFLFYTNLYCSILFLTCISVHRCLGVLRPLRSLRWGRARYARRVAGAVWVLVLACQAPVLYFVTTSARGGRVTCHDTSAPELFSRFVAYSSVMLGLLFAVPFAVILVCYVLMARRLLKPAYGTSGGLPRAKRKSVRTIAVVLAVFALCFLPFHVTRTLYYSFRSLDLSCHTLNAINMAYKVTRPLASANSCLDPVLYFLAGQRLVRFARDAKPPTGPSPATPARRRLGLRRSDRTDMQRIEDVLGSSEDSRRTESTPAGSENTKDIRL
Sequence of P2Y purinoceptor 6 (Q63371 whole entry): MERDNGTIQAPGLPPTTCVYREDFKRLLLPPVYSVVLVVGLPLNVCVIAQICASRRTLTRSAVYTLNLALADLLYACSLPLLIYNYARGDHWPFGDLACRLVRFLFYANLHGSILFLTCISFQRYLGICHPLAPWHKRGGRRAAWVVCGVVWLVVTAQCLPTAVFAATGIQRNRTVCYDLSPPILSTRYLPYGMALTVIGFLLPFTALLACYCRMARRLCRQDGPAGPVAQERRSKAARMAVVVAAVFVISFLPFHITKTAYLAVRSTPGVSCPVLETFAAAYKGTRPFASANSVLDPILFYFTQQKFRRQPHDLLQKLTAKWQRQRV

| IC50 [1] | IC50 [2] | Compound | also measured |
| --- | --- | --- | --- |
| 5.81 µM | 12 µM | CC(=O)Nc1ccc(Nc2cc(S(=O)(=O)O)c(N)c3c2C(=O)c2ccccc2C3=O)cc1 | – |
| 11.5 µM | 17 µM | COc1ccc(Nc2cc(S(=O)(=O)O)c(N)c3c2C(=O)c2ccccc2C3=O)cc1 | – |
| 3.04 µM | 22 µM | Cc1cccc(Nc2cc(S(=O)(=O)O)c(N)c3c2C(=O)c2ccccc2C3=O)c1 | – |
| 5.43 µM | 9 µM | Cc1ccc(Nc2cc(S(=O)(=O)O)c(N)c3c2C(=O)c2ccccc2C3=O)c(C)c1 | – |
| 30.3 µM | 17 µM | Cc1ccc(C)c(Nc2cc(S(=O)(=O)O)c(N)c3c2C(=O)c2ccccc2C3=O)c1 | – |
| 9.82 µM | 9 µM | COc1ccccc1Nc1cc(S(=O)(=O)O)c(N)c2c1C(=O)c1ccccc1C2=O | Ki [3]: > 100 µM; IC50 [4]: > 100 µM; Ki [5]: > 100 µM; IC50 [6]: 50 µM |
| 11.5 µM | 9 µM | CCOc1ccc(Nc2cc(S(=O)(=O)O)c(N)c3c2C(=O)c2ccccc2C3=O)cc1 | – |
| 3.93 µM | – | Nc1c(S(=O)(=O)O)cc(Nc2ccc(Nc3ccccc3)cc2)c2c1C(=O)c1ccccc1C2=O | – |
| – | > 100 µM | Nc1c(S(=O)(=O)O)cc(Br)c2c1C(=O)c1ccccc1C2=O [BROMAMINIC ACID] | – |
| 15 µM | 17 µM | CCOc1ccccc1Nc1cc(S(=O)(=O)O)c(N)c2c1C(=O)c1ccccc1C2=O | – |
| 5.31 µM | – | Nc1c(S(=O)(=O)O)cc(Nc2ccc(Cl)cc2)c2c1C(=O)c1ccccc1C2=O | – |
| 9.26 µM | 24 µM | CCc1ccccc1Nc1cc(S(=O)(=O)O)c(N)c2c1C(=O)c1ccccc1C2=O | – |
| – | > 100 µM | Nc1c(S(=O)(=O)O)cc(Nc2cccc([N+](=O)[O-])c2)c2c1C(=O)c1ccccc1C2=O | – |
| 24.9 µM | 27 µM | Cc1ccc(Nc2cc(S(=O)(=O)O)c(N)c3c2C(=O)c2ccccc2C3=O)cc1 | – |
| – | > 100 µM | CC(=O)c1ccc(Nc2cc(S(=O)(=O)O)c(N)c3c2C(=O)c2ccccc2C3=O)cc1 | – |
| 7.95 µM | 14 µM | Cc1cccc(Nc2cc(S(=O)(=O)O)c(N)c3c2C(=O)c2ccccc2C3=O)c1C | – |
| > 30 µM | > 100 µM | Nc1c(S(=O)(=O)O)cc(Nc2cccc(Cl)c2)c2c1C(=O)c1ccccc1C2=O | – |
| 16.2 µM | 10 µM | Cc1ccccc1Nc1cc(S(=O)(=O)O)c(N)c2c1C(=O)c1ccccc1C2=O | – |

| Compound | IC50 [1] | IC50 [2] | also measured |
| --- | --- | --- | --- |
| Nc1c(S(=O)(=O)O)cc(Nc2ccc(Nc3nc(Cl)nc(Nc4cccc(S(=O)(=O)O)c4)n3)c(S(=O)(=O)O)c2)c2c1C(=O)c1ccccc1C2=O [RB 2] | 1.85 µM | 5 µM | – |
